Experimental data pooled from the literature.
Compare with care: the assays were run in different laboratories.
Target: Cyclin-dependent kinase-like 1 (CDKL1, Homo sapiens, UniProt Q00532)

COc1cc(Cl)c(C(=O)N[C@@H](CN[C@H]2CC[C@@H](N)CC2)Cc2ccc(C#N)cc2)cc1-c1ccc(CN[C@H](C)c2ccc(C)cc2)o1 has a remaining activity of 101% (enzyme activity; inhibitor; 1 µM).
For Cc1ccc(C(=O)Nc2ccc(CN3CCN(C)CC3)c(C(F)(F)F)c2)cc1C#Cc1cnc2cccnn12, the remaining activity was 85% (enzyme activity; 23.5 nM).
Cn1c2c(Cl)c(Cl)ccc2c2cc(N)[nH]c(=O)c21 has a ΔTm of 0.3 °C (thermal stability; DSF; 10 µM).
CN1CC(Oc2cnc(C#N)cc2-c2ccn3nc(NC(=O)C4CC4)cc3c2)C1 gave an inhibition of 5% (enzyme activity; inhibitor; 1 µM).
NS(=O)(=O)c1cc(NC(=O)C2(c3ccccc3Cl)CC2)ccc1Oc1cccc(Cl)c1 gave a remaining binding of 99% (binding; competition with immobilised ligand; 1 µM).
The ΔTm of CCC1(CC)NC(=O)c2c(c3ccc(Cl)c(Cl)c3n2C)C1C#N (centres unmarked) is reported as 0 °C (thermal stability; DSF; 10 µM).
CO[C@@H](C)c1c(Nc2ccc([C@@H](N(C)C(=O)C3CCS(=O)(=O)CC3)C(F)(F)F)cc2)cnc2cc(Cl)nn12 gave a remaining binding of 74% (cell-free assay; competition with immobilised ligand; 1 µM).
The remaining signal of Nc1ncnc2occ(-c3ccc(NC(=O)Nc4cc(C(F)(F)F)ccc4F)cc3)c12 is reported as 0.55% (cell-free assay; 20 µM).
